Columns and labels:
[1] = test system: Human immunodeficiency virus; experiment: Inhibitory activity against HIV in Alex cells; format: functional, organism-based; conditions: Human immunodeficiency virus 1, Alex
In short: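 Alex cells preinfected with HIV for 3 h at 37 °C; compounds added in 3- or 5-fold dilutions (four for screening, eight for confirmation). Incubated 8 days at 37 °C in CO2, medium/sample changed on day 4. Reverse transcriptase measured on day 8. Uninfected cells exposed to the same dilutions for cytotoxicity. IC50 recorded.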

[2] = test system: Human alphaherpesvirus 2; experiment: Inhibitory activity against herpes simplex virus; format: functional, organism-based
In short: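 One-day-old confluent HEp-2 monolayers preinfected 1.5 h at 37 °C with HSV-2 (G and Lovelace strains); 3-fold dilutions over seven points, 72 h at 37 °C. Virus presence and toxicity scored visually by CPE. Uninfected cells with compound served as cytotoxicity control; virus inoculum checked by back-titration. IC50 recorded.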

[3] = Therapeutic ratio at 400 uM toxicity to Alex cells.; format: cell-based; conditions: human

Row | Compound | IC50 [1] | also measured
1 | NC(=O)c1cn(COC(CO)CO)c2ncnc(N)c12 | > 200 µM | 
2 | CSc1c(C(N)=O)c2c(N)ncnc2n1CC(O)CCO (centres undefined) | > 200 µM | 
3 | Cc1cn([C@H]2C[C@H](N=[N+]=[N-])[C@@H](CO)O2)c(=O)[nH]c1=O [ZIDOVUDINE] | 0.01 µM | 
4 | CSc1c(C#N)c2c(N)ncnc2n1CC(O)CO (centres undefined) | > 200 µM | 
5 | CSc1c(C#N)c2c(N)ncnc2n1COCCO | > 200 µM | 
6 | Nc1nc2c(ncn2COC(CO)CO)c(=O)[nH]1 [GANCICLOVIR] |  | IC50 [2]: 32 µM
7 | CSc1c(C(N)=O)c2c(O)nc(N)nc2n1COC(CO)CO | > 200 µM | 
8 | CSc1c(C(N)=O)c2c(N)ncnc2n1COCCO | > 200 µM | 
9 | CSc1c(C#N)c2c(O)nc(N)nc2n1COCCO | > 200 µM | 
10 | NC(=O)c1cn(COC(CO)CO)c2nc(N)nc(O)c12 | > 200 µM | 
11 | CSc1c(C(N)=O)c2c(O)nc(N)nc2n1CC(O)CCO (centres undefined) | > 200 µM | 
12 | N#Cc1cn(COCCO)c2ncnc(N)c12 | 46 µM | 
13 | N#Cc1cn(CC(O)CO)c2nc(N)nc(O)c12 (centres undefined) | > 200 µM | 
14 | CSc1c(C(N)=O)c2c(N)ncnc2n1COC(CO)CO | > 200 µM | 
15 | N#Cc1cn(CC(O)CCO)c2ncnc(N)c12 (centres undefined) | > 200 µM | 
16 | CSc1c(C#N)c2c(O)nc(N)nc2n1CC(O)CCO (centres undefined) | > 200 µM | 

Row | Compound | IC50 [1] | also measured
17 | NC(=O)c1cn(CC(O)CO)c2ncnc(N)c12 (centres undefined) | > 200 µM | 
18 | NC(=O)c1cn(CC(O)CO)c2nc(N)nc(O)c12 (centres undefined) | > 200 µM | 
19 | NC(=O)c1cn(CC(O)CCO)c2nc(N)nc(O)c12 (centres undefined) | > 200 µM | 
20 | N#Cc1cn(CC(O)CCO)c2nc(N)nc(O)c12 (centres undefined) | > 200 µM | 
21 | CSc1c(C#N)c2c(N)ncnc2n1COC(CO)CO | 20 µM | selectivity ratio at 400 µM [3]: 40
22 | CSc1c(C#N)c2c(O)nc(N)nc2n1CC(O)CO (centres undefined) | > 200 µM | 
23 | N#Cc1cn(COC(CO)CO)c2nc(N)nc(O)c12 | 3 µM | selectivity ratio [3]: 133
24 | CSc1c(C#N)c2c(N)ncnc2n1CC(O)CCO (centres undefined) | 100 µM | 
25 | CSc1c(C#N)c2c(O)nc(N)nc2n1COC(CO)CO | > 200 µM | 
26 | N#Cc1cn(CC(O)CO)c2ncnc(N)c12 (centres undefined) | 197 µM | 
27 | NC(=O)c1cn(COCCO)c2nc(N)nc(O)c12 | > 200 µM | 
28 | CSc1c(C(N)=O)c2c(O)nc(N)nc2n1CC(O)CO (centres undefined) | > 200 µM | 
29 | N#Cc1cn(COCCO)c2nc(N)nc(O)c12 | > 200 µM | 
30 | NC(=O)c1cn(CC(O)CCO)c2ncnc(N)c12 (centres undefined) | > 200 µM | 
31 | NC(=O)c1cn(COCCO)c2ncnc(N)c12 | > 200 µM | 
32 | CSc1c(C(N)=O)c2c(N)ncnc2n1CC(O)CO (centres undefined) | > 200 µM | 
